Htt clearance: clearance of mutant huntingtin inclusions, primary screen, imaging, HeLa Exon1htt(103Q)mCFP, confocal imaging | hit rate 0.42% among 47,000 | inhibition, % at 1.5 µM | aggregate imaging; zero = plate's median compound well;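 active = inhibition of aggregate fluorescence above about 70%, also judged a hit by eye on the cell image, limit read from the data, passing the limit was not always enough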;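 also: cells exposed to compound for three days before fixation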
RORA act: activators of orphan receptor RORA, primary screen, cell-based, luminescence. CHO-K1 Gal4-RORA LBD luciferase reporter; percent increase over mock-subtracted basal signal. activation, % at 10 µM. hit rate 1.5% among 65,000;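 active = activation above the mean of all tested compounds plus 3 SD, cut at about 49% in these data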;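 also: 0% = DMSO-treated RORA cells and 100% = added signal equal to DMSO minus mock-transfected cells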
M1 antag: antagonists of rat M1 muscarinic receptor; hit rate 3.4% among 64,000; Muscarinic acetylcholine receptor M1 (Rattus norvegicus), P08482; B-score at 10 µM; CHO-M1 cells, Fluo-4 calcium, ACh EC80 antagonist mode; stronger effect = lower value;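 active = calcium fluorescence response, raw or row-and-column corrected B-score, differing from the plate sample mean either way at a set confidence level, mostly lower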
Target sequence (P08482 whole entry, looked up): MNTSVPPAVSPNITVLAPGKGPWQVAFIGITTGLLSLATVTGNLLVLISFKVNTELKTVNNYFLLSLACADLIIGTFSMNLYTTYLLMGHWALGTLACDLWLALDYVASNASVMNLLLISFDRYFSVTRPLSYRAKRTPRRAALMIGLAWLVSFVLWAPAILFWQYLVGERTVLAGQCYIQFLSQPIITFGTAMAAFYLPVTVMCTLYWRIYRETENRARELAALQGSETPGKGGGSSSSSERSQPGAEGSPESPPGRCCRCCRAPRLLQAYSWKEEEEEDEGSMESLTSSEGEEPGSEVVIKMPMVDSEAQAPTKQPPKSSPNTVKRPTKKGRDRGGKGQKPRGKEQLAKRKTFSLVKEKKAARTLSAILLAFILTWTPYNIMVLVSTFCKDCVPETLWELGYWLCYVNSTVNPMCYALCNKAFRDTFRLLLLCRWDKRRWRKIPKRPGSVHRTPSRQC
SF-1 act: activators of human SF-1, primary screen, cell-based, CHO-K1, Gal4-SF-1 LBD, luciferase luminescence | CHO-K1 Gal4-SF-1 LBD luciferase reporter; % increase over DMSO SF-1-specific signal | Steroidogenic factor 1 (Homo sapiens), Q13285 | hit rate 1.9% among 65,000 | activation, % at 10 µM;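 active = activation above the mean activation of all tested compounds plus 3 SD, cut at about 50% in these data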
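Test system: CHO-K1 cells co-transfected with Gal4 DBD–human SF-1 LBD, 5xGal4 luciferase reporter. Quantity: 4,000 cells per well. Compound: 10 µM only. Incubation: compound added 1 h post-seeding, 20 h exposure at 37 °C, 5% CO2. Detection: SteadyLite luciferase luminescence. Replication: one test per compound.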
D1 allo mod: D1 CRE-luciferase signal change, two-sided – cell-based, HEK293 D1, dopamine EC30, D1 allosteric modulator project, primary screen | hit rate 5.9% among 58,000 | B-score at 10 µM | D(1A) dopamine receptor (Homo sapiens), P21728 | dopamine EC30 potentiation; actives deviate in either direction | AID 641, 2007;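 active = luminescence count or its row- and column-corrected plate score outside the 99.7% band of the plate's sample wells, on either side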
M1 ag: M1 muscarinic receptor agonists, primary screen, CHO-M1 cells, Fluo-4 calcium, agonist mode; Fluo-4 calcium fluorescence; stronger effect = higher value; Muscarinic acetylcholine receptor M1; B-score at 10 µM; AID 626, 2007; hit rate 3% among 64,000;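 active = fluorescence rise, raw or as B-score row- and column-corrected plate score, outside the 99.7% band of its plate's samples, either direction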
M1 antag confirm: rat M1 muscarinic receptor antagonists, confirmation, CHO cells, Fluo-4 calcium, duplicate; shares compounds with M1 antag; ACh EC80 antagonism; stronger effect = lower value; calcium response (max-min fluorescence) at 10 µM; hit rate 43% among 1,700; AID 677, 2007;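 active = calcium response below the same-plate mean of wells given acetylcholine alone at its 80%-effect dose, minus 3 SD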;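 also: raw fluorescence intensity difference in arbitrary instrument units and not normalized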
mGluR4 antag: human mGluR4 response to M1 antagonist hits, M1 allosteric modulator project, cell-based, antagonist mode, secondary assay 1; shares compounds with M1 antag; CHO-mGluR4 calcium flux, Fluo-4 fluorescence, glutamate EC80; stronger effect = lower value; AID 678, 2007; fluorescence response (max-min) at 10 µM; hit rate 0.9% among 1,700;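 active = fluorescence response below the plate's average for near-maximal glutamate wells, less 3 SD of those wells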;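 also: raw unnormalized fluorescence span taken in the window right after glutamate addition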
The depositor's hits bear a star; . = no result given. Rows were chosen to be rich in hits. Some 11% of all compounds tested hit in one or more screens of this group.

SMILES	Htt clearance	RORA act	M1 antag	SF-1 act	D1 allo mod	M1 ag	M1 antag confirm	mGluR4 antag
CCC(C)(C)n1nnnc1C(c1cc2cc(OC)ccc2[nH]c1=O)N1CCc2ccccc21 (configuration not stated)	-53.9	-11.4	-16.3*	-3.5	0.0653	0.229	486	198
O=c1c(-c2cc3ccccc3o2)[n+]([O-])c2ccccc2n1OCc1ccccn1	-2.8	.	.	.	.	.	.	.
N#C/C(C(=O)c1ccccc1)=C1/CCCCCN1	.	35.0	-2.43*	60.7*	0.0481	0.567	525	259
CCOC(=O)N1CCN(C(=O)CS(=O)(=O)c2cn(Cc3ccccc3Cl)c3ccccc23)CC1	27.0	.	.	.	.	.	.	.
Cn1c(=O)c2c(nc(OCc3cccnc3)n2Cc2c(F)cccc2Cl)n(C)c1=O	.	-18.3	-1.15*	-9.4	0.517	0.736	509*	248
Cn1c(SCc2nc3ccccc3n2CCO)nc2ccccc21	.	-10.5	-2.56*	-1.1	0.0178	-0.585	647	225
COc1ccccc1-n1c(C)nnc1SCC(=O)Nc1cccc(C(C)=O)c1	-139.6	2.9	-2.68*	4.6	-0.00973	-0.517	649	226
O=C(CCS(=O)(=O)c1cccc2nsnc12)N1CCN(Cc2ccc3c(c2)OCO3)CC1	.	-4.9	-2.49*	1.1	1	-0.508	473	221
COC(=O)c1ccccc1S(=O)(=O)Nc1ccc(OC)nc1	-9.8	-4.3	0.189	-4.4	-0.0625	-0.353	.	.
COc1ccc(-c2nnc(SCc3ncc(-c4ccccc4)o3)o2)cc1	17.4	-2.0	0.44	6.4	-1.33	-0.872	.	.
Cc1cc(=O)n2nc(N3CCCC(C(=O)N4CCc5ccccc54)C3)sc2n1 (configuration not stated)	.	-10.5	-11.6*	-0.4	0.426	1.22	33.1*	224
CCCCn1c(CN2CCN(C)CC2)nc2ccccc21	.	4.1	-3.98*	-13.4	-0.763	0.496	324*	235
CCOC(=O)CNC(=O)CSc1nc(N)cc(N)n1	8.7	-5.8	0.0935	3.2	0.202	-0.532	.	.
C=CCc1ccccc1OCCCCN1CCCC1	.	10.7	-3.42*	0.7	-3.04*	0.197	367*	249
COc1ccc(C2CC(C(F)(F)F)n3ncc(C(=O)O)c3N2)cc1OC (configuration not stated)	9.8	6.8	-3.1*	-16.7	0.286	-0.151	627	246
Cc1nc(NCc2ccco2)[nH]c(=O)c1CCC(C)C	39.2	21.4	-2.43*	-8.1	0.384	0.95	619	289
COc1cc(N2CN=c3s/c(=C\c4ccccn4)c(=O)n3C2)cc(OC)c1OC	.	-14.5	0.0267	-17.4	-0.378	-0.446	.	.
CSc1nc2ccccc2n1C(=O)NC1CCCCC1	10.6	-4.5	-4.33*	9.0	0.588	-0.0192	581	200
Cc1ccc(NC(=O)CN(C)S(=O)(=O)c2cccc3nsnc23)cc1C	8.9	-3.6	-3.09*	-16.1	-0.777	-0.294	652	240
Cn1c(-c2ccc3c(c2)OCO3)cnc1NC(=O)CCC(=O)NCCc1ccccc1	.	-23.9	0.556	2.9	-1	-0.172	.	.
O=C(COC(=O)C1COc2ccccc2O1)NC(=O)Nc1ccc2c(c1)OCCO2 (configuration not stated)	.	26.2	-0.512	13.7	0.557	-0.764	.	.
CC(=O)c1cc2c(cc1NS(=O)(=O)c1ccc(C)cc1)OCCO2	25.9	9.7	-0.0153	12.9	1.97	0.0121	.	.
CS(=O)(=O)N(Cc1nnc(-c2cccs2)o1)c1ccc(Cl)cc1F	-25.7	-3.0	-0.955	-10.2	-0.675	0.91	.	.
CCOc1ccccc1NC(=O)CN(c1ccc(C)cc1)S(=O)(=O)c1c(C)noc1C	7.3	-9.8	0.00981	0.7	1.42	0.032	.	.
COc1ccc(-c2csc(NCc3ccco3)n2)cc1	.	36.8	0.847	27.2	.	0.00674	.	.
SMILES	Htt clearance	RORA act	M1 antag	SF-1 act	D1 allo mod	M1 ag	M1 antag confirm	mGluR4 antag
Cc1ccc(C(=O)C2CCN(CC(=O)NC3CCCCC3)CC2)cc1	8.0	17.1	-4.63*	-16.9	-0.0415	-1.28	545*	222
Cn1c(-c2ccc3c(c2)OCO3)cnc1NCc1ccccc1	.	9.6	-5.3*	67.8*	-3.53	0.0775	295*	182
CCOC(=O)c1c(NC(=O)CSc2nnc(-c3ccccc3)n2CC)sc(C(C)=O)c1C	-43.9	3.5	-1.22*	9.8	0.872	0.0581	496	204
COc1ccc(-c2c(C)oc3cc(O)cc(O)c3c2=O)cc1OC	.	4.4	1.62	2.3	-0.071	0.213	.	.
O=S1(=O)CCN2C(c3ccco3)=CSC2=N1	-2.7	1.4	-0.265	11.9	0.145	-0.452	.	.
CC1CC(C)CN(CC(C)(C)NS(=O)(=O)c2ccccc2)C1 (configuration not stated)	.	-16.5	-2.57*	17.0	.	1.5	548	246
COC(=O)c1[nH]c2ccccc2c1NC(=O)CN1CCC(C(N)=O)(N2CCCCC2)CC1	.	17.2	-2.55*	29.4	1.89	1.31	550	191
CN(C)c1ccc(C2C3=C(CCCC3=O)OC3=C2C(=O)CCC3)cc1	-10.4	-9.5	-10.2*	2.6	-0.75	-0.158	400*	216
NC(=O)C1CCN(S(=O)(=O)c2cccc(S(=O)(=O)N3CCCCC3)c2)CC1	-14.1	-1.9	0.808	10.3	0.217	0.307	.	.
O=C(Nc1ccc2c(c1)OCCO2)C1CCN(C(=O)c2ccc(F)cc2)CC1	.	18.4	0.216	38.3	-0.663	-0.32	.	.
C#CC(C)(CC)NC(=O)c1cc(OC)c(OC)c(OC)c1 (configuration not stated)	.	-1.2	-0.0435	-4.6	1.37	0.886	.	.
O=C(Nc1cccc(Cl)c1)N(CCN1CCOCC1)Cc1cccc(Cl)c1	6.6	2.5	-2.41*	-8.0	0.768	1.02	255*	227
N=c1sccn1CC(=O)NCCc1ccc(Cl)cc1	.	-3.9	-4.72*	3.9	-1.39	-0.491	408*	246
CC(C)(C)OC(=O)N1CCC[C@H]1c1nnc(SCc2ccccc2F)o1	.	7.4	-0.787	-16.0	0.039	0.458	.	.
Cn1c(COc2ccc3ccccc3c2)nnc1SCC(N)=O	.	-6.6	-0.158*	-13.3	-1.22	-0.321	516	171
CCCC1=C(C(=O)OCC)C(c2ccc(NC(C)=O)cc2)NC(=O)N1 (configuration not stated)	.	-7.4	-0.0396	0.6	.	0.195	.	.
